Experimental data: ChEMBL document CHEMBL4433216, “Discovery of Stereospecific PARP-1 Inhibitor Isoindolinone NMS-P515” (ACS Med Chem Lett, 2019)
Converted amounts (≈) assume the structure as drawn.

Assays:
[1] = biological target: T1, Poly [ADP-ribose] polymerase 1 (Homo sapiens, UniProt P09874); test: Displacement of fluorescent probe from human recombinant full length His-tagged PARP1 by fluorescent polarization assay
[2] = biological target: T1, Poly [ADP-ribose] polymerase 1; test: Inhibition of PARP1 in human HeLa cells assessed as reduction in H2O2-induced PAR formation incubated for 30 mins followed by H2O2 addition for 15 mins by immunocytochemistry analysis; type: cell-based
[3] = biological target: T1, Poly [ADP-ribose] polymerase 1; test: Binding affinity to human recombinant His/GST-tagged PARP1 catalytic domain (655-end residues) by surface plasma resonance method
CAPAN-1 [4] = test: animal or person; settings: Mus musculus, CAPAN-1, po, 288 h, read-out: GI
[5] = biological target: T2, Poly [ADP-ribose] polymerase tankyrase-1 (Homo sapiens, UniProt O95271); test: Displacement of fluorescent probe from human recombinant His-tagged TNKS1 catalytic domain (1091-1325 residues) by fluorescent polarization assay
T2 sequence (O95271 whole entry): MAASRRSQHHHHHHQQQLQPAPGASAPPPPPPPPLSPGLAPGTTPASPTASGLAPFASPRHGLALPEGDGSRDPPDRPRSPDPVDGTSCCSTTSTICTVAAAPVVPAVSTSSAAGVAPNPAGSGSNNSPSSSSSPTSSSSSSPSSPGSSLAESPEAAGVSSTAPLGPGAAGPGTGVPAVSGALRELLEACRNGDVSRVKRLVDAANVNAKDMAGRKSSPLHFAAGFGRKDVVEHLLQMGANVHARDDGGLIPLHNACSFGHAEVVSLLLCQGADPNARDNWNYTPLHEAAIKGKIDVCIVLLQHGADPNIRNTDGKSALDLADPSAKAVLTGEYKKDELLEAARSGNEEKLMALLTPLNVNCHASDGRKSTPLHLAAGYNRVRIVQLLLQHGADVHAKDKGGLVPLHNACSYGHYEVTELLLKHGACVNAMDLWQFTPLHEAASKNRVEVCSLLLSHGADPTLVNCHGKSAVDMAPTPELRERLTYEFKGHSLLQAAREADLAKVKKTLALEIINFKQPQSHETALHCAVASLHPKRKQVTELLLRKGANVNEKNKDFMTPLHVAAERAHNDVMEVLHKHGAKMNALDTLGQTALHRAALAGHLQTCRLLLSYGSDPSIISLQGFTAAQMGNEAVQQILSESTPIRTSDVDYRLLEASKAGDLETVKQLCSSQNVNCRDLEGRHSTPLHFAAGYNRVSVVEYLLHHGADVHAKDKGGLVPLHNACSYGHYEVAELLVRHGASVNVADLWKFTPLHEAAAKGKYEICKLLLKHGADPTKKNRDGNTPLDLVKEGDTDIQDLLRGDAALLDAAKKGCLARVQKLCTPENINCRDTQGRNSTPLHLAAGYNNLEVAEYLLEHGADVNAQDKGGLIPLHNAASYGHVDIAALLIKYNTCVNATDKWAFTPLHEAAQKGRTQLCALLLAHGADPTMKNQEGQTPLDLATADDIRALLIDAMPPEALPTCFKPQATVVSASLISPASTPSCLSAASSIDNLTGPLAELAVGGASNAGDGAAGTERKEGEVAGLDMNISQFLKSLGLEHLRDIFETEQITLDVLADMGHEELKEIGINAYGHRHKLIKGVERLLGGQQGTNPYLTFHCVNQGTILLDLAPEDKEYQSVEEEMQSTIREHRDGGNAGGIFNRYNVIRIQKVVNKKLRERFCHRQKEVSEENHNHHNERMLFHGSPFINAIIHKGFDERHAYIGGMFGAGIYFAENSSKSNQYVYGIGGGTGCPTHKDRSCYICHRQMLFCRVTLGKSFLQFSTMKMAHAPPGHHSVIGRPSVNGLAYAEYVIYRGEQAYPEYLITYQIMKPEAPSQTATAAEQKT
Summary of the method: (§1)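 Fluorescence polarization displacement assay measuring probe displacement from each ARTD enzyme. Results expressed as K_D.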

[6] = Half life in Balb Nu/Nu mouse at 10 mg/kg, iv measured upto 24 hrs by HPLC-MS-MS analysis; type: ADME, organism-based; settings: in vivo
[7] = Half life in Balb Nu/Nu mouse at 10 mg/kg, po measured upto 24 hrs by HPLC-MS-MS analysis; type: ADME, organism-based; settings: in vivo
in vitro [8] = test: in vitro; parameters: dose or concentration left out as unconfirmed; settings: rat, hepatocytes
[9] = AUC (0 to infinity) in Balb Nu/Nu mouse at 10 mg/kg, iv measured upto 24 hrs by HPLC-MS-MS analysis; type: ADME, organism-based; parameters: dose 10 mg/kg, time infinity, route intravenous; settings: in vivo
[10] = Cmax in Balb Nu/Nu mouse at 10 mg/kg, po measured upto 24 hrs by HPLC-MS-MS analysis; type: ADME, organism-based; parameters: dose 10 mg/kg, route oral; settings: in vivo
[11] = Oral bioavailability in Balb Nu/Nu mouse at 10 mg/kg measured upto 24 hrs by HPLC-MS-MS analysis; type: ADME, organism-based; settings: in vivo
Summary of the method: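 Oral PK in Harlan Nu/Nu mice, n = 3 per study, dosed per os at 10 mg/kg as a 0.5% methocel suspension. Bioavailability derived from oral versus iv exposure (AUC∞), with iv dosing in the same mouse strain.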

[12] = Permeability of the compound in pH 7.4 HBSS buffer assessed as percentage remained in membrane at 10 uM incubated for 4 hrs by LC-MS/MS based PAMPA method; type: ADME; settings: pH 7.4, 4 h
in vitro [13] = settings: mouse, plasma
[14] = Permeability of the compound in pH 7.4 HBSS at 10 uM incubated for 4 hrs by LC-MS/MS based PAMPA method; type: ADME; settings: read-out: permeability
[15] = biological target: Poly [ADP-ribose] polymerase 2 (Homo sapiens, UniProt Q9UGN5); test: Displacement of fluorescent probe from human recombinant full length His-tagged PARP2 by fluorescent polarization assay; summary of the method: as §1
Poly [ADP-ribose] polymerase 2, sequence (Q9UGN5 whole entry): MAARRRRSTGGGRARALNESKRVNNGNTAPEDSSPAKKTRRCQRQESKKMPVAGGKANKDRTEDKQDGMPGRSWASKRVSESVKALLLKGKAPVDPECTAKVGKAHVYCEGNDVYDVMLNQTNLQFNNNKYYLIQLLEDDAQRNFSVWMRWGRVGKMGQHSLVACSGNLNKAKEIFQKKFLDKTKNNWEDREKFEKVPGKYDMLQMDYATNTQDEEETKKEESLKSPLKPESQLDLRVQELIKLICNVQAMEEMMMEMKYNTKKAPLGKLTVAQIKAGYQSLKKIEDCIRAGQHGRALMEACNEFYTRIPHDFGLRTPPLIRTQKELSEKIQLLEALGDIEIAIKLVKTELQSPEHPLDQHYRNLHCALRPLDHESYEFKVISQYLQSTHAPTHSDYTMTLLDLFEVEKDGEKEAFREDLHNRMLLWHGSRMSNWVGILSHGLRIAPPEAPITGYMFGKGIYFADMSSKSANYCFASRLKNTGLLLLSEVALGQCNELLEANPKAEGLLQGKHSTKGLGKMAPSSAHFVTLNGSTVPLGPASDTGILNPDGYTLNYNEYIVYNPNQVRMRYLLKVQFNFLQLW

Cytochrome P450 2B6 = biological target: T3, Cytochrome P450 2B6 (Homo sapiens, UniProt P20813); test: Inhibition of CYP2B6 (unknown origin); type: ADME
T3 sequence (P20813 whole entry): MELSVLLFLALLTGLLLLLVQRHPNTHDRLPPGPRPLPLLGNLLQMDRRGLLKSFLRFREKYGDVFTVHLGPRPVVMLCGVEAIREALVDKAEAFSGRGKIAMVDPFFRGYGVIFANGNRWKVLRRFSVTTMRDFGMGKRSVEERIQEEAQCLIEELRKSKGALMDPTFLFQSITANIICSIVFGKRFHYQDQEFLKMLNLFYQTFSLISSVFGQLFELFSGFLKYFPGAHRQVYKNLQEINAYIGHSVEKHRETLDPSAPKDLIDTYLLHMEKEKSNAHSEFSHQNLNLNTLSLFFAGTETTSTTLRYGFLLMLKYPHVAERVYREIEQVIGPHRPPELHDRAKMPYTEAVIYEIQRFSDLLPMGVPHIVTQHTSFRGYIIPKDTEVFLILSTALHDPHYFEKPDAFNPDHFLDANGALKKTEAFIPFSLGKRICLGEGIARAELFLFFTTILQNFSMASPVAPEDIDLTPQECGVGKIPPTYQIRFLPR
Summary of the method: (§2)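 Screen of eight P450 cytochrome isoforms, with IC50 determined for each isoform.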

[16] = Toxicity in human Capan1 cells xenografted Balb athymic Nu/Nu mouse assessed as maximum body weight loss at 80 mg/kg, po qd administered for 12 days co-treated with 62.5 mg/kg, iv qd temozolomide for 5 days starting from day 3; settings: in vivo
[17] = biological target: T4, Protein mono-ADP-ribosyltransferase PARP3 (Homo sapiens, UniProt Q9Y6F1); test: Displacement of fluorescent probe from human recombinant His/GST-tagged PARP3 by fluorescent polarization assay; summary of the method: as §1
T4 sequence (Q9Y6F1 whole entry): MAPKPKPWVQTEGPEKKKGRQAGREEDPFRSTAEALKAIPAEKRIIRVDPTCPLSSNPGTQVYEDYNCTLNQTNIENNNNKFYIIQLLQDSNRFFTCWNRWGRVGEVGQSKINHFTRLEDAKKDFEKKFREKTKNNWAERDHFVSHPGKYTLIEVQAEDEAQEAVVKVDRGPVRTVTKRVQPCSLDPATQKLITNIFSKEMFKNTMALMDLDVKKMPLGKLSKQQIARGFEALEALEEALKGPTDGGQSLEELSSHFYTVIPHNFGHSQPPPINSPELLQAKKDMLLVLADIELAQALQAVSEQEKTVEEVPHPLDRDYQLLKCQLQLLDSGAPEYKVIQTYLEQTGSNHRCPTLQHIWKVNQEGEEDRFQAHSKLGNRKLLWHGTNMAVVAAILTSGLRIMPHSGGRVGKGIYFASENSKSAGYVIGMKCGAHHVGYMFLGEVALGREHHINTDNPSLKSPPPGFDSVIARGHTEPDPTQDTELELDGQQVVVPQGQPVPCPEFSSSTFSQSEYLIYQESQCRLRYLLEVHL

[18] = Toxicity in human Capan1 cells xenografted Balb athymic Nu/Nu mouse assessed as maximum weight loss at 80 mg/kg, po qd administered for 12 days; type: organism-based; settings: in vivo, 288 h
Summary of the method: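 BRCA-2 mutated Capan-1 pancreatic xenograft. The PARP-1 inhibitor was given orally as a methocel suspension at 80 mg/kg once daily for 12 days. Read-outs were maximal tumor growth inhibition and maximum body weight loss.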

[19] = Solubility in pH 7 ammonium acetate buffer by LC-MS/MS analysis; type: physicochemical
in vitro [20] = test: in vitro; parameters: dose or concentration left out as unconfirmed; settings: human, liver microsomes
Cytochrome P450 2D6 = Cytochrome P450 2D6 (Homo sapiens, UniProt P10635); test: Inhibition of CYP2D6 (unknown origin); type: ADME; summary of the method: as §2
Cytochrome P450 2D6, sequence (P10635 whole entry): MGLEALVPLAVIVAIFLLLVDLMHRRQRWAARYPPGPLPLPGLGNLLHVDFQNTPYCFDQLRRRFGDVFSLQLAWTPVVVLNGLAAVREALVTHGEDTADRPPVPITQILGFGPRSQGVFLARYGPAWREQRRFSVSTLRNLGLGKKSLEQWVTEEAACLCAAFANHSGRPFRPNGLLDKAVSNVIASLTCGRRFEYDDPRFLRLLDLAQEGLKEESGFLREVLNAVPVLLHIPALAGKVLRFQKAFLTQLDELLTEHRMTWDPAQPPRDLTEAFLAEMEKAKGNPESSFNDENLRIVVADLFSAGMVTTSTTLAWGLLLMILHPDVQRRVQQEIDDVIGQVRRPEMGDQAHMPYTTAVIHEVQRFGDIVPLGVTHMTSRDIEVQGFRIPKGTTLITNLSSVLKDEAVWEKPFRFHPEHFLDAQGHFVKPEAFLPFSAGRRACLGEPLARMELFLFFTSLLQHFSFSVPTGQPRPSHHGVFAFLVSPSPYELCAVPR

[21] = Cmax in Balb Nu/Nu mouse at 10 mg/kg, iv measured upto 24 hrs by HPLC-MS-MS analysis; type: ADME, organism-based; parameters: dose 10 mg/kg, route intravenous; settings: in vivo
[22] = AUC (0 to infinity) in Balb Nu/Nu mouse at 10 mg/kg, po measured upto 24 hrs by HPLC-MS-MS analysis; type: ADME, organism-based; parameters: dose 10 mg/kg, route oral, time infinity; settings: in vivo
in vivo = settings: Balb Nu/Nu, mouse, iv, 5 mg/kg
[23] = Half life in Balb Nu/Nu mouse at 5 mg/kg, iv measured upto 24 hrs by HPLC-MS-MS analysis; type: ADME, organism-based; settings: in vivo
[24] = Cmax in Balb Nu/Nu mouse at 5 mg/kg, iv measured upto 24 hrs by HPLC-MS-MS analysis; type: ADME, organism-based; parameters: dose 5 mg/kg, route intravenous; settings: in vivo
[25] = AUC (0 to infinity) in Balb Nu/Nu mouse at 5 mg/kg, iv measured upto 24 hrs by HPLC-MS-MS analysis; type: ADME, organism-based; parameters: dose 5 mg/kg, time infinity, route intravenous; settings: in vivo
CAPAN-1 [26] = test: Antitumor activity against human Capan1 cells xenografted in Balb athymic Nu/Nu mouse assessed as maximal tumor growth inhibition at 62.5 mg/kg, iv qd for 5 days; type: functional; settings: CAPAN-1, iv, 120 h, read-out: TGI
Summary of the method: (§3)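 Capan-1 pancreatic xenograft. Temozolomide was given alone at 62.5 mg/kg iv once daily for 5 days. Maximal tumor growth inhibition and maximum body weight loss were recorded.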

[27] = Toxicity in human Capan1 cells xenografted Balb athymic Nu/Nu mouse assessed as maximum weight loss at 62.5 mg/kg, iv qd for 5 days; type: organism-based; settings: in vivo, 120 h; summary of the method: as §3

T1 sequence (P09874 whole entry): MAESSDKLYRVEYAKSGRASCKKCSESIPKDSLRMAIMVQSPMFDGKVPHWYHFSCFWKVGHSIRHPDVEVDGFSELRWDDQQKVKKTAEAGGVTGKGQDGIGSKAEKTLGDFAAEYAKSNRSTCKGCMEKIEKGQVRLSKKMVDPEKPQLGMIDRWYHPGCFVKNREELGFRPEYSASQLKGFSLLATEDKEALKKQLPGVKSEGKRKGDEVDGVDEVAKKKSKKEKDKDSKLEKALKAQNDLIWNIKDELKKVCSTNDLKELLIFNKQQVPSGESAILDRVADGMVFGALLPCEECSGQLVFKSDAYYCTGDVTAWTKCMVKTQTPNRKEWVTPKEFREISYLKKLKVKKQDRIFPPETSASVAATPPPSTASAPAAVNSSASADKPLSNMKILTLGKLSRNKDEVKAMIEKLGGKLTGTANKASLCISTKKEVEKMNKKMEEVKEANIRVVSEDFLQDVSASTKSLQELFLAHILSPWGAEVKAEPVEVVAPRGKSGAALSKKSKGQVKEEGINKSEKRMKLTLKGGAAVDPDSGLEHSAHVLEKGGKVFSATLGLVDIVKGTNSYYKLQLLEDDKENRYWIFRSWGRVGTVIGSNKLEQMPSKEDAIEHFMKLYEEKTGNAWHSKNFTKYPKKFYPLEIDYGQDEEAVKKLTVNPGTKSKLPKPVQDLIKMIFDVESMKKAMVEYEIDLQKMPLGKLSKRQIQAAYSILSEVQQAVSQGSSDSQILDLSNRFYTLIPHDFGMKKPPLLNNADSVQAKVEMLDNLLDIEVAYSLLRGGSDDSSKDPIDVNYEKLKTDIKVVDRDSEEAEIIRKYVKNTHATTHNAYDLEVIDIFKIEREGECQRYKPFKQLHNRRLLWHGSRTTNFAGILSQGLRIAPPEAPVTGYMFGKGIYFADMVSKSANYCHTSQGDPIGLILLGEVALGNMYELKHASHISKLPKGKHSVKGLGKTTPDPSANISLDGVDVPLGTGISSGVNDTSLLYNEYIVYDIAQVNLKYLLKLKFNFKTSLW

| SMILES | Kd [1] | IC50 [2] | Kd [3] | Kd [5] | half-life [7] | CLint scaled at 1.5 h (in vitro [8]) | Cmax [10] | bioavailability [11] | permeability [12] | fraction unbound (in vitro [13]) | Papp at 4 h, 10 µM [14] | Kd [15] | IC50 (Cytochrome P450 2B6) | Kd [17] | solubility [19] | CLint scaled at 0.5 h (in vitro [20]) | IC50 (Cytochrome P450 2D6) | AUC(0-inf) [22] | other results |
| --- | --- | --- | --- | --- | --- | --- | --- | --- | --- | --- | --- | --- | --- | --- | --- | --- | --- | --- | --- |
| C[C@@H]1c2cccc(C(N)=O)c2C(=O)N1C1CCN(C2CCCCC2)CC1 | 1.32 µM | 0.162 µM | 1.76 µM | – | – | – | – | – | – | – | – | – | – | – | – | – | – | – | – |
| C[C@H]1c2cccc(C(N)=O)c2C(=O)N1C1CCN(C2CCCCC2)CC1 | < 0.03 µM | 0.027 µM | 0.016 µM | > 10 µM | 2.6 h | 0.3 L/h/kg | 1.4 µM | 78.3% | 0% | 0.13 | 273 nm/s | > 10 µM | > 31 µM | > 10 µM | > 225 µM | 0.3 L/h/kg | > 31 µM | 4.9 µM·h | inhibition in vivo at 80 mg/kg (CAPAN-1 [4]): 48%; half-life [6]: 2.1 h; AUC(0-inf) [9]: 8.2 µM·h; Activity [16]: 17%; Activity [18]: 6%; Cmax [21]: 4.9 µM |
| CC1c2cc(F)cc(C(N)=O)c2C(=O)N1C1CCN(C2CCCCC2)CC1 (racemic) | – | 0.64 µM | – | – | – | – | – | – | – | – | – | – | – | – | – | – | – | – | – |
| CC1c2cccc(C(N)=O)c2C(=O)N1C1CCN(C2CCCCC2)CC1 (racemic) | < 0.03 µM | 0.05 µM | – | > 10 µM | 3.1 h | 0.3 L/h/kg | 2.5 µM | 100% | 8% | 0.05 | 394 nm/s | > 10 µM | 4.9 µM | > 10 µM | 140 µM (≈ 49.8 µg/mL) | 0.3 L/h/kg | 0.6 µM | 13.5 µM·h | Vd at 24 h (in vivo): 3.6 L/kg; half-life [23]: 1.8 h; Cmax [24]: 2.5 µM; AUC(0-inf) [25]: 6.3 µM·h |
| Cn1nnc2c(C(N)=O)ncn2c1=O [TEMOZOLOMIDE] | – | – | – | – | – | – | – | – | – | – | – | – | – | – | – | – | – | – | inhibition in vivo at 62.5 mg/kg (CAPAN-1 [26]): 46%; Activity [27]: 8% |
